Data set [1] is described as follows: Apparent clearance in type 2 diabetic mellitus human at 540 mg, po administered as single dose. The data set is classed as ADME, organism-based. As to conditions: in vivo. An outline of the steps: (§1)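 Type 2 diabetic subjects each received a single oral dose. Plasma drug levels were followed over time. Parameters were derived by noncompartmental analysis and reported as geometric means with CV%. CL/F is apparent total clearance and Vz/F is apparent terminal-phase volume.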

Data set [2] can be described thus: AUC ( 0 to infinity) in type 2 diabetic mellitus human at 270 mg, po administered as single dose. The data set is classed as ADME, organism-based. The arrangement: time infinity, route oral, dose 270 mg. Conditions: in vivo. The method in brief: as §1
Data set [3] is described as follows: Apparent volume of distribution in type 2 diabetic mellitus human at 540 mg, po administered as single dose. The data set is classed as ADME, organism-based. Conditions: in vivo, read-out: Vz/F. The method in brief: as §1
Data set [4] in a line: Apparent volume of distribution in type 2 diabetic mellitus human at 270 mg, po administered as single dose. As to conditions: in vivo, read-out: Vz/F. The data set is classed as ADME, organism-based. The method in brief: as §1
Data set [5] in a line: Apparent volume of distribution in type 2 diabetic mellitus human at 1080 mg, po administered as single dose. The data set is classed as ADME, organism-based. As to conditions: in vivo, read-out: Vz/F. An outline of the steps:
as §1

Data set [6] can be described thus: Drug metabolism in dog hepatocytes assessed as demethylation by LC-MS/MS analysis. The data set is classed as ADME, cell-based, Canis lupus familiaris, Hepatocyte.
The nature of data set [7]: Half life in type 2 diabetic mellitus human at 1080 mg, po administered as single dose. The data set is classed as ADME, organism-based. Conditions: in vivo. An outline of the steps:
as §1

Data set [8] can be described thus: Drug metabolism in dog hepatocytes assessed as oxidation by LC-MS/MS analysis. The data set is classed as ADME, cell-based, Canis lupus familiaris, Hepatocyte.
Data set [9] in a line: Drug metabolism in mouse hepatocytes assessed as N-dealkylation by LC-MS/MS analysis. The data set is classed as ADME, cell-based, Hepatocyte.
The nature of data set [10]: Drug metabolism in mouse hepatocytes assessed as oxidation by LC-MS/MS analysis. The data set is classed as ADME, cell-based, Hepatocyte.
Data set [11] can be described thus: Drug distribution in C57BL/6 mouse spleen at 3 microg/kg, iv administered as single dose observed at 20 to 40 mins by LC-MS/MS analysis. The data set is classed as ADME, organism-based. Conditions: in vivo, 0.003 mg/kg, time 20-40 min, dose 3 µg/kg. An outline of the steps: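 Tracer microdose study in fed male C57BL/6 mice: single 3 μg/kg IV dose in 25% HP-BCD. Mice were killed by cervical dislocation, and spleen, ascending colon, skeletal muscle and plasma were sampled at 20 and 40 min.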

A short description of data set [12]: AUC in hyperglycemic Balb/c mouse plasma at 3.67 mg/kg measured upto 60 mins. The data set is classed as ADME, organism-based. The arrangement: dose 3.67 mg/kg, time <=60.
Data set [13] can be described thus: AUC in hyperglycemic Balb/c mouse plasma at greater than 0.58 mg/kg measured upto 60 mins. The data set is classed as ADME, organism-based. The arrangement: dose 0.58 mg/kg, time <=60.
The target in data set [14] is Free fatty acid receptor 1 (Mus musculus) (UniProt Q76JU9). Put plainly: Agonist activity at GPR40 in mouse pancreatic islets assessed as induction of glucose-mediated insulin secretion measured after 90 mins in EBSS buffer by ELISA. As to conditions: filed as agonist. (In an ELISA, binding on a coated surface is turned into a signal by an enzyme label.)
Data set [15] in a line: Cmax in rat plasma at 10 mg/kg, po or 3 mg/kg, iv by LC/MS/MS analysis. The arrangement: dose 10 mg/kg. The data set is classed as ADME, organism-based. An outline of the steps: (§2)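 Dosing was oral and intravenous in mice, rats or beagle dogs. Blood was drawn at set time points into EDTA and processed to plasma. Plasma was assayed by LC/MS/MS. Clearance, Cmax and terminal half-life were derived by noncompartmental analysis.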

Data set [16] in a line: Volume of distribution at steady state in rat at 10 mg/kg, po or 3 mg/kg, iv by LC/MS/MS analysis. The data set is classed as ADME, organism-based. As to conditions: in vivo, read-out: Vdss. The method in brief: (§3)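 Mice, rats and beagle dogs dosed; blood drawn at set times into EDTA, processed to plasma and assayed by LC/MS/MS. Parameters (clearance, Vdss, terminal half-life, Cmax, Tmax, oral bioavailability) derived by noncompartmental analysis.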

The nature of data set [17]: Oral bioavailability in dog at 5 mg/kg by LC/MS/MS analysis. The data set is classed as ADME, organism-based, Canis lupus familiaris. Conditions: in vivo. An outline of the steps:
as §3

Data set [18] can be described thus: Elimination half-life in dog plasma at 5 mg/kg, po or 1 mg/kg, iv by LC/MS/MS analysis. The data set is classed as ADME, organism-based, Canis lupus familiaris. The method in brief: as §2
Data set [19] can be described thus: Clearance in dog plasma at 5 mg/kg, po or 1 mg/kg, iv by LC/MS/MS analysis. The data set is classed as ADME, organism-based, Canis lupus familiaris. The method in brief:
as §2

The nature of data set [20]: Cmax in mouse plasma at 10 mg/kg, po or 1 mg/kg, iv by LC/MS/MS analysis. The arrangement: dose 10 mg/kg. The data set is classed as ADME, organism-based. The method in brief:
as §2

Data set [21] is described as follows: Half-life in mouse at 10 mg/kg, po or 1 mg/kg, iv by LC/MS/MS analysis. The data set is classed as ADME, organism-based. Conditions: in vivo. The method in brief: as §3
A short description of data set [22]: Oral bioavailability in rat at 10 mg/kg by LC/MS/MS analysis. The data set is classed as ADME, organism-based. Conditions: in vivo. The method in brief:
as §3

The structures appear in SMILES notation. Activity calls are given as the source filed them. The calls are words filed in the database; no cut-off is given here.

The term CL/F denotes the apparent clearance, not corrected for the fraction that reaches the circulation. The AUC(0-inf) is total exposure, with the tail of the curve extrapolated. Low readings indicate low exposure, high ones high exposure. Broadly, the half-life is the time in which the quantity being followed falls by half. Higher therefore signals slow decline. As a reminder, the AUC is concentration integrated over time. A higher AUC goes with high exposure. For orientation: Cmax means the peak of the concentration-time curve. For orientation: bioavailability means the share of a dose that reaches the circulation, judged against a reference dose that is usually intravenous. A higher bioavailability goes with good availability.

Chain of Free fatty acid receptor 1 (Mus musculus) (Q76JU9 whole entry): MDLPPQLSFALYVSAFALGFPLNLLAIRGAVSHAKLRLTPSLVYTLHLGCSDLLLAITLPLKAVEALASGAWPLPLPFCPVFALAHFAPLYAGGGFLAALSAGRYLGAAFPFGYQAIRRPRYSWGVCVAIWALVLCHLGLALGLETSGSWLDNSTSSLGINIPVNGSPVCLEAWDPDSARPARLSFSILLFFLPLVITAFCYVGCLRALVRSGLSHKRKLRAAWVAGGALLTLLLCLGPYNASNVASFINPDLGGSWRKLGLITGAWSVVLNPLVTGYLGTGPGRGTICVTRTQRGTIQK

For the compound `CC#C[C@@H](CC(=O)O)c1ccc(OCc2ccc(CN3CCCc4cccc(OC)c43)s2)cc1`, the apparent clearance (CL/F) in data set [1] is 217 mL/min. Further, the AUC(0-inf) in [2] turned out to be 19400 ng·h/mL. Further, the Vd/F in [3] is 273 L; in [4] it was 244 L; in [5], 358 L. The Drug metabolism entry in data set [6] is “Metabolite_Detected”. In data set [7], the half-life is 22.4 h.

As for `CC#C[C@@H](CC(=O)O)c1ccc(OCc2ccc(CN3CCC4(CCc5ccccc54)CC3)s2)cc1`, the Drug metabolism entry in data set [8], in data set [9] and in data set [10] was “Metabolite_Detected” in each case.

Turning to `CC#C[C@@H](CC(=O)O)c1ccc(OCc2ccc(CN3CCC4(C=Cc5ccccc54)CC3)s2)cc1`, the Drug uptake entry in data set [11] is “Active”. This compound also gave an AUC at 1 h in [12] of 1060 ng·h/mL.

Consider `CC#C[C@@H](CC(=O)O)c1ccc(OCc2ccc(CN3CCC4(C=Cc5ccccc54)CC3)cc2)cc1` [LY2881835], for which the AUC at 1 h in data set [13] worked out at 218 ng·h/mL. Also, the outcome in [14] was Active. The Cmax in data set [15] came to 11200 ng/mL; in data set [20], 1100 ng/mL. Besides, the Vd in data set [16] came out at 0.4 L/kg. In addition, the bioavailability in data set [17] worked out at 74%; in data set [22] it was 71%. For the same compound, the half-life was 5.05 h in [18] and 2.1 h in data set [21]. The compound further came in with a clearance in [19] of 4.9 mL/min/kg.

Values taken from ChEMBL document CHEMBL4765234 (J Med Chem, 2016).
